Laboratory results reported in ChEMBL document CHEMBL1149096 (J Med Chem, 2004).
Values joined by “and” are separate entries in the source; they are usually repeats but may differ in a detail not shown here. Equal values may be shown once. Active and inactive are the calls of the source.

Key:
[1] = target: T1, Kappa-type opioid receptor (Cavia porcellus, UniProt P41144); experiment: Binding affinity at Opioid receptor kappa 1 by displacement of [3H]U-69593 in guinea pig brain membranes; assay type: cell membranes, Membrane
[2] = target: Delta-type opioid receptor (Rattus norvegicus, UniProt P33533); experiment: Binding affinity at opioid receptor delta 1 by displacement of [3H]DADLE in rat brain membrane; assay type: cell membranes
[3] = target: T2, Mu-type opioid receptor (Cavia porcellus, UniProt P97266); experiment: Agonistic activity towards Opioid receptor mu 1 was determined in [35S]GTP-gamma-S, binding assay in guinea pig caudate; g = not active as an agonist; assay type: functional
Method in brief: (§1)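 Guinea pig caudate membranes (10-20 µg protein) incubated 3 h at 22 °C in Tris-HCl pH 7.4 containing 100 mM NaCl, 10 mM MgCl2, 1 mM EDTA, 100 µM GDP and 0.05-0.1 nM [35S]GTP-γ-S, then filtered and counted. Nonspecific binding defined with 10 µM GTP-γ-S. Site isolation used CTAP, nor-BNI, NTI or TIPP. […] Three experiments pooled; logistic fit.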

[4] = target: T1, Kappa-type opioid receptor; experiment: Agonistic activity towards Opioid receptor kappa 1 was determined in [35S]GTP-gamma-S, binding assay in guinea pig caudate; g = not active as an agonist; assay type: functional; method in brief: as §1
[5] = target: Delta-type opioid receptor (Mus musculus) (UniProt P32300); experiment: Agonist activity by the maximum response towards opioid receptor delta 1 induced contractions in mouse vas deferens (MVD) smooth muscle contraction assays; assay type: functional, tissue-based
Method in brief: (§2)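 Electrically stimulated MVD (male ICR mice, 25-40 g) and GPI longitudinal muscle myenteric plexus strips (male Hartley guinea pigs, 250-500 g). Baths held 37 °C oxygenated Krebs bicarbonate (Mg-free for MVD), tension 1 g GPI / 0.5 g MVD. Stimulation 0.1 Hz, 0.4 ms pulses (2 ms MVD), supramaximal voltage. […] IC50 from two to four tissues by nonlinear least squares.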

[6] = target: T2, Mu-type opioid receptor; experiment: Apparent binding affinity of compound was determined by antagonism towards Opioid receptor mu 1 in [35S]GTP-gamma-S, binding assay in guinea pig caudate; assay type: functional
[7] = species on record: Mus musculus; experiment: Antinociceptive effect was determined by the ability to exhibit 80% reduction of naloxone induced sensitivity; No; assay type: functional, organism-based
[8] = target: Opioid receptors; mu & delta (Rattus norvegicus) (UniProt P33533+P33535); experiment: Selectivity given as ratio of mu receptor to delta receptor; assay type: protein assay
[9] = target: Delta-type opioid receptor (Mus musculus) (UniProt P32300); details: Vas deferens; filed as agonist
[10] = species on record: Mus musculus; experiment: Antinociceptive effect was determined at 100 nM in mouse; assay type: functional
[11] = target: T1, Kappa-type opioid receptor; experiment: Apparent binding affinity of compound was determined by antagonism towards Opioid receptor kappa 1 in [35S]GTP-gamma-S, binding assay in guinea pig caudate; assay type: functional
[12] = target: T2, Mu-type opioid receptor; experiment: Inhibitory concentration for inhibition of Opioid receptor mu 1 induced contractions in guinea pig ileum (GPI) smooth muscle assays; assay type: functional, tissue-based
Method in brief: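 Electrically stimulated MVD (male ICR mice, 25-40 g) and GPI longitudinal muscle myenteric plexus strips (male Hartley guinea pigs, 250-500 g). Baths held 37 °C oxygenated Krebs bicarbonate (Mg-free for MVD), tension 1 g GPI / 0.5 g MVD. Stimulation 0.1 Hz, 0.4 ms pulses (2 ms MVD), supramaximal voltage. IC50 from two to four tissues by nonlinear least squares.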

[13] = target: T2, Mu-type opioid receptor; experiment: Agonistic activity towards Opioid receptor mu 1 was determined in [35S]GTP-gamma-S, binding assay in guinea pig caudate; assay type: functional; details: read-out: EC50; method in brief: as §1
[14] = species on record: Cavia porcellus; experiment: Selectivity given as ratio of kappa receptor to delta receptor
[15] = target: Mu-type opioid receptor (Cavia porcellus) (UniProt P97266); details: Ileum, filed as agonist
[16] = target: Mu-type opioid receptor (Rattus norvegicus, UniProt P33535); experiment: Binding affinity at Opioid receptor mu 1 by displacement of [3H]DAMGO in rat brain membrane; assay type: cell membranes
[17] = target: Delta-type opioid receptor (Mus musculus) (UniProt P32300); experiment: Agonist activity by the max response towards opioid receptor delta 1 induced contractions in mouse vas deferens (MVD) smooth muscle contraction assays; assay type: functional, tissue-based; method in brief: as §2
[18] = target: T1, Kappa-type opioid receptor; experiment: Agonistic activity towards Opioid receptor kappa 1 was determined in [35S]GTP-gamma-S, binding assay in guinea pig caudate; assay type: functional; method in brief: as §1
[19] = target: Delta-type opioid receptor (Mus musculus) (UniProt P32300); details: Vas deferens
[20] = tested on: Mus musculus; experiment: Analgesic activity was calculated at time of peak drug effect when administered (icv) in mouse warm-water tail withdrawal assay; assay type: functional
Method in brief: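 Male ICR mice dosed icv (5 µL; water or 100% DMSO) under light ether anaesthesia. 55 °C warm-water tail withdrawal read at 10-180 min, cutoff 10 s. %MPE = 100 × (test − control)/(cutoff − control). A50 and 95% CI taken at peak effect by linear regression.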

[21] = species on record: Mus musculus; experiment: Antinociceptive effect was determined by the ability to exhibit 80% reduction of naloxone induced sensitivity; Yes; assay type: functional, organism-based
[22] = target: Mu-type opioid receptor (Cavia porcellus) (UniProt P97266); details: Ileum, filed as agonist; remark: listed apart in the source

Chain of Mu-type opioid receptor (Rattus norvegicus, UniProt P33535) (P33535 whole entry): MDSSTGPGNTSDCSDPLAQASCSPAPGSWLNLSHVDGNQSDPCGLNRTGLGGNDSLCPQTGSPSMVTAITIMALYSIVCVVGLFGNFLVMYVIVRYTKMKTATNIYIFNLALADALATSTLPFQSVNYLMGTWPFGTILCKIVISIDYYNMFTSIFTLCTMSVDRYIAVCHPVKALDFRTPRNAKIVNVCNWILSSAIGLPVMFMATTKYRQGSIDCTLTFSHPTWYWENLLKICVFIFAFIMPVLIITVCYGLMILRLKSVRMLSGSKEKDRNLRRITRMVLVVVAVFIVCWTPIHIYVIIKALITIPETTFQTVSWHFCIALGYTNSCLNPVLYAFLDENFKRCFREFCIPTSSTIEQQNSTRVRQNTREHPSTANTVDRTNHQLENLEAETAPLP
Chain of Delta-type opioid receptor (P33533 whole entry): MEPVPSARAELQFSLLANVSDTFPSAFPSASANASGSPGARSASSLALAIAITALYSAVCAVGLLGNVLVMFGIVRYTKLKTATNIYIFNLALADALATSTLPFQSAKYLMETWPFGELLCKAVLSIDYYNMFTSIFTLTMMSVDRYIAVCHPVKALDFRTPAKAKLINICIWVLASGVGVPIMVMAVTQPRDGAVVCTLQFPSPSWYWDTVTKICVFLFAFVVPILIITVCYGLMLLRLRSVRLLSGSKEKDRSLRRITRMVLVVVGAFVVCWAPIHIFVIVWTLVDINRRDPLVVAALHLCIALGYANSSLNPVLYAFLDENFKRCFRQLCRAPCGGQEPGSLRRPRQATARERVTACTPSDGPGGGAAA
Chain of Opioid receptors; mu & delta (Rattus norvegicus) (P33533 whole entry, looked up): as the sequence (P33533 whole entry) above
Chain of Opioid receptors; mu & delta (Rattus norvegicus) (P33535 whole entry, looked up): as the sequence (P33535 whole entry) above
Chain of Mu-type opioid receptor (Cavia porcellus) (P97266 whole entry): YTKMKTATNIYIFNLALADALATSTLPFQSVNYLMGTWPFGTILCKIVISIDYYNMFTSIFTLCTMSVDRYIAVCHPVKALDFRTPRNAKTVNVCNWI
T2 sequence (P97266 whole entry): as above
Chain of Delta-type opioid receptor (Mus musculus) (P32300 whole entry): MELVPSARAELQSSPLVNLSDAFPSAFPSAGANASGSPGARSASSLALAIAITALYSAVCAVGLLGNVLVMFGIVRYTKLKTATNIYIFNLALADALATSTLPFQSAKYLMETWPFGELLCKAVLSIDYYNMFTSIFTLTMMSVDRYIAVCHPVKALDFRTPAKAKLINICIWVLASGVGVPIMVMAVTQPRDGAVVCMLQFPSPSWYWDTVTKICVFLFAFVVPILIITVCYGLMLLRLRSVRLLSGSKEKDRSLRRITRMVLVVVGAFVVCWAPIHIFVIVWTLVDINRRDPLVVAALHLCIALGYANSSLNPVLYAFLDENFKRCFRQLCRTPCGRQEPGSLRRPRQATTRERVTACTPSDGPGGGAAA
T1 sequence (P41144 whole entry): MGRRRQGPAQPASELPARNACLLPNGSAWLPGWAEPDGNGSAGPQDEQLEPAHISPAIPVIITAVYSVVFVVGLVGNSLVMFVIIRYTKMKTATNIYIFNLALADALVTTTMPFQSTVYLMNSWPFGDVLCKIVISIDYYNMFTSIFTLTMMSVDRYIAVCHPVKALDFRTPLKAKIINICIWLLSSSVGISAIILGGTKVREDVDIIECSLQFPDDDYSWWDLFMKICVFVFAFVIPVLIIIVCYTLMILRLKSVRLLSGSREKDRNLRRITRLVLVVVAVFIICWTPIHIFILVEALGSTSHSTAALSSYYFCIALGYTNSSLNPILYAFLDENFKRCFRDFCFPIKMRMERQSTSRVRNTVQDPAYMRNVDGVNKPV

| SMILES | Ki [1] [nM] | Ki [2] [nM] | EC50 [4] | Response [5] | Ki [6] [nM] | Ratio [8] | IC50 [12] [nM] | Ratio [14] | further results |
| --- | --- | --- | --- | --- | --- | --- | --- | --- | --- |
| Oc1ccc2c3c1O[C@H]1c4[nH]c5ccccc5c4C[C@@]4(O)[C@@H](C2)N(CC2CC2)CC[C@]314 [NALTRINDOLE] | 75 | 1.6 | Not Active | 16% and 18% |  |  |  |  | EC50 [3]: Not Active |
| CN1CC[C@]23c4c5ccc(O)c4O[C@H]2c2ncccc2C[C@H]3[C@H]1C5 |  |  | Not Active |  | > 1000 | 1.6 | 67.7 | 8 | Activity [7]: inactive; Ke [9]: Agonist; Activity [10]: 75%; Ki [11]: > 1000 nM; EC50 [13]: 3000 nM; Ke [15]: Agonist |
| CN1CC[C@]23c4c5ccc(O)c4O[C@H]2c2ncc(-c4ccc(Br)cc4)cc2C[C@@]3(O)[C@H]1C5 | 432 | 4 |  |  |  | 49 |  | 108 | Ki [16]: 196 nM |
| Oc1ccc2c3c1O[C@H]1c4ncccc4C[C@@]4(O)[C@@H](C2)N(CC2CC2)CC[C@]314 |  |  |  | 0% |  | 1.9 |  | 11 |  |
| CN1CC[C@]23c4c5ccc(O)c4O[C@H]2c2ncc(-c4ccc(Cl)cc4Cl)cc2C[C@H]3[C@H]1C5 |  |  |  |  | > 1000 | 88 | 724 | 366 | Response [17]: 28.3%; EC50 [18]: Not Active; Ke [19]: 5.02 nM; EC50 ([3]; read-out: EC50): 225 nM; Activity [10]: 40%; Ke [15]: Agonist |
| C=CCN1C[C@H](C)N([C@H](c2ccc(C(=O)N(CC)CC)cc2)c2cccc(OC)c2)C[C@H]1C [SNC-80] | 8760 |  |  |  |  |  |  |  | Ki [16]: 8070 nM |
| Oc1ccc2c3c1O[C@H]1c4ncc(-c5ccc(Cl)cc5)cc4C[C@H]4[C@@H](C2)N(CC2CC2)CC[C@]314 |  |  | Not Active |  | 9.2 | 24 | 109 | 2.3 | Response [17]: 7.9%; Ke [19]: 6 nM; EC50 [3]: Not Active; Ke [15]: Agonist |
| CN1CC[C@]23c4c5ccc(O)c4O[C@H]2c2ncccc2C[C@@]3(O)[C@H]1C5 |  |  | Not Active |  | > 1000 | 0.4 | 523 | 15 | Response [17]: 49%; A50 [20]: 67.1 nM; Ki [11]: > 1000 nM; EC50 [13]: 3000 nM; Activity [21]: Active |
| C[C@@H](NC(=O)[C@@H](N)Cc1ccc(O)cc1)C(=O)NCC(=O)N(C)[C@@H](Cc1ccccc1)C(=O)NCCO [DAMGO] | 5820 | 469 |  |  |  |  |  |  |  |
| CN1CC[C@]23c4c5ccc(O)c4O[C@H]2c2ncc(-c4ccc(Br)cc4)cc2C[C@H]3[C@H]1C5 |  |  |  | 44% | > 1000 | 40 | 666 | 18 | EC50 [18]: Not Active; Ke [19]: 20 nM; Ke [22]: Agonist; EC50 ([3]; read-out: EC50): 3220 nM; A50 [20]: 47.2 nM; Activity [21]: Active |
| Oc1ccc2c3c1O[C@H]1c4ncc(-c5ccc(Cl)cc5)cc4C[C@@]4(O)[C@@H](C2)N(CC2CC2)CC[C@]314 |  |  | Not Active | 21% | 7.8 |  | 163 |  | EC50 [3]: Not Active; Activity [10]: 21% |
| COc1ccc2c3c1O[C@H]1c4ncc(-c5ccc(Cl)cc5)cc4C[C@@]4(O)[C@@H](C2)N(C)CC[C@]314 | > 7100 |  |  |  |  |  |  |  |  |
| COc1ccc2c3c1O[C@H]1c4ncc(-c5ccc(Br)cc5)cc4C[C@@]4(O)[C@@H](C2)N(C)CC[C@]314 | 7370 | 23 |  |  |  | 82 |  | 320 | Ki [16]: 1890 nM |
